Measured values as given in ChEMBL document CHEMBL1138064, “Discovery of N-[(3R)-1-azabicyclo[2.2.2]oct-3-yl]furo[2,3-c]pyridine-5-carboxamide, an agonist of the alpha7 nicotinic acetylcholine receptor, for the potential treatment of cognitive deficits in schizophrenia: synthesis and structure--activity relationship” (J Med Chem, 2006).

How the values were obtained:
[1] = molecular target: Beta-1 adrenergic receptor (Homo sapiens) (UniProt P08588); assay: Inhibition of adrenergic beta-1 receptor at 1 uM
Sequence of Beta-1 adrenergic receptor (Homo sapiens) (P08588 whole entry, looked up): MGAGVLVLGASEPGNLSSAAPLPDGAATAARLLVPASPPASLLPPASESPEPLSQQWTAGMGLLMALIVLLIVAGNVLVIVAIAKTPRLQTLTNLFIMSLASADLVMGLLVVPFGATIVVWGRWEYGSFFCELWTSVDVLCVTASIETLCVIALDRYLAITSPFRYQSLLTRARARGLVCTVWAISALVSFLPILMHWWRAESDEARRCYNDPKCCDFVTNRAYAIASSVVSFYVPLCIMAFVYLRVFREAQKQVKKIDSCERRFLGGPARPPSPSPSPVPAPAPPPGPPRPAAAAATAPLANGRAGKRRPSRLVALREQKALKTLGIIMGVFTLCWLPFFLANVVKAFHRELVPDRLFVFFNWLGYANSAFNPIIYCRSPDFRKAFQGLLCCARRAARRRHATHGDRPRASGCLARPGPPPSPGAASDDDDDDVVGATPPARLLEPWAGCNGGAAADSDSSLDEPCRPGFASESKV

[2] = molecular target: Sigma non-opioid intracellular receptor 1 (Homo sapiens) (UniProt Q99720); assay: Inhibition of sigma receptor at 1 uM
Sequence of Sigma non-opioid intracellular receptor 1 (Homo sapiens) (Q99720 whole entry): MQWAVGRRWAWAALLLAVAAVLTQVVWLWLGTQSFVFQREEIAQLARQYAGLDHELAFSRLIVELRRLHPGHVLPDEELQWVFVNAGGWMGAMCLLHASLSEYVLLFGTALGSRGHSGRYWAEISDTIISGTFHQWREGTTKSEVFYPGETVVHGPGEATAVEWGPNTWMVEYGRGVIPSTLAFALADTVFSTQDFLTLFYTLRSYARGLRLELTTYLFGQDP

[3] = molecular target: Muscarinic acetylcholine receptor M1 (Homo sapiens) (UniProt P11229); assay: Inhibition of M1 receptor at 1 uM
Sequence of Muscarinic acetylcholine receptor M1 (Homo sapiens) (P11229 whole entry): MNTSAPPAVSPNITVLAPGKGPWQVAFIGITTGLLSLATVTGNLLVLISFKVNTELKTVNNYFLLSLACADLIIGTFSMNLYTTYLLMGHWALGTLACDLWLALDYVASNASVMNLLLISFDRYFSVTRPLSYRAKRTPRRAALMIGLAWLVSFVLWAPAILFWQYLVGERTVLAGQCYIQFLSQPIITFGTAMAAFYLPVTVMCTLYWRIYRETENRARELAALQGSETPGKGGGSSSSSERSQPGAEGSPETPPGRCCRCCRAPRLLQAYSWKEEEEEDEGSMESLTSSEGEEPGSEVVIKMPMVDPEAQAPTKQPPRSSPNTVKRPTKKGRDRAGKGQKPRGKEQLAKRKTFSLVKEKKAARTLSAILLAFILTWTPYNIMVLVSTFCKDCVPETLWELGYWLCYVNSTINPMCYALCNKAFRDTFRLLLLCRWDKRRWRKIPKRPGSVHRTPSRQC

[4] = molecular target: Adenosine receptor A3 (Homo sapiens) (UniProt P0DMS8); assay: Inhibition of adenosine A3 receptor at 1 uM
[5] = Ratio of drug level in brain against plasma in rat by MBUA method after 5 min; type: ADME, organism-based; conditions: brain and plasma
[6] = molecular target: Muscarinic acetylcholine receptor M4 (Homo sapiens) (UniProt P08173); assay: Inhibition of M4 receptor at 1 uM
[7] = Ratio of drug level in brain against plasma in rat by MBUA method after 60 min; type: ADME, organism-based; conditions: brain and plasma
[8] = molecular target: Mu-type opioid receptor (Homo sapiens) (UniProt P35372); assay: Inhibition of human mu opioid receptor at 1 uM
Sequence of Mu-type opioid receptor (Homo sapiens) (P35372 whole entry): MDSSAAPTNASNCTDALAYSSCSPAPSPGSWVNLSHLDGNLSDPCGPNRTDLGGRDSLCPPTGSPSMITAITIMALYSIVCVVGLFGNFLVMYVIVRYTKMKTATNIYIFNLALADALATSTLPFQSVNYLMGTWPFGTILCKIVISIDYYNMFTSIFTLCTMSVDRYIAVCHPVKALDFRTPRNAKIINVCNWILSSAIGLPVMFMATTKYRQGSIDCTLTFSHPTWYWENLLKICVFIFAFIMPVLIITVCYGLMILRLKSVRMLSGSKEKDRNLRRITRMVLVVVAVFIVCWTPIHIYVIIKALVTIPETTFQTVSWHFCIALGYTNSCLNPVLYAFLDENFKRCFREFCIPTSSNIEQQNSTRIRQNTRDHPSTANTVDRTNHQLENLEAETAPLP

[9] = Volume of distribution in rat at 5 mg/kg; type: ADME, organism-based; design: dose 5 mg/kg; conditions: in vivo, read-out: Vdss
[10] = molecular target: L-type calcium channel, verapamil site (Homo sapiens, UniProt O60840+Q01668+Q13698+Q13936); assay: Inhibition of verapamil site of Calcium channel L type at 1 uM; type: protein assay
[11] = molecular target: Translocator protein (Homo sapiens) (UniProt P30536); assay: Inhibition of peripheral BZD receptor at 1 uM
Sequence of Translocator protein (Homo sapiens) (P30536 whole entry): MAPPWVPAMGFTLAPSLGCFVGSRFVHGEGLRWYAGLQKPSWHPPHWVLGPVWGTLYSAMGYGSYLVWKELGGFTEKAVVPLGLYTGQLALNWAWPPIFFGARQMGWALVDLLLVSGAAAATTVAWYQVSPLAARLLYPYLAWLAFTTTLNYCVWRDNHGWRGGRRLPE

[12] = molecular target: Sodium-dependent serotonin transporter (Homo sapiens) (UniProt P31645); assay: Inhibition of human 5-HT transporter at 1 uM
Sequence of Sodium-dependent serotonin transporter (Homo sapiens) (P31645 whole entry, looked up): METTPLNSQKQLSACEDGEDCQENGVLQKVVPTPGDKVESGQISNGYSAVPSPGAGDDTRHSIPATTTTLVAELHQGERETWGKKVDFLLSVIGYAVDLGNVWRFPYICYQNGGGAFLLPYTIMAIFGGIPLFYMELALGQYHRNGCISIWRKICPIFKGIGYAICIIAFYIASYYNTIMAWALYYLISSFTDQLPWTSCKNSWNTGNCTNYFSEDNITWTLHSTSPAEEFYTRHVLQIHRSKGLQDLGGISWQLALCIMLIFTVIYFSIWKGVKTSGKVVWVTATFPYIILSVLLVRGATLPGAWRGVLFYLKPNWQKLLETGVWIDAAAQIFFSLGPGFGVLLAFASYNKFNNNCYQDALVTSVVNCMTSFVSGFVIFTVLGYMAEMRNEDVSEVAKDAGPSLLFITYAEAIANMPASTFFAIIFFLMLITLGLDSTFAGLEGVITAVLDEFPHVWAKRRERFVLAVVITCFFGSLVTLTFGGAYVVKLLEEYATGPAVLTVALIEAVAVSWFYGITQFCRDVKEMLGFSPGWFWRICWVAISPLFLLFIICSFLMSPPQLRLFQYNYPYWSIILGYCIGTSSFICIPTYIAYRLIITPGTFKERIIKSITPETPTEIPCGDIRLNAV

Homo sapiens [13] = organism: Homo sapiens; assay: Inhibition of phospholipase C at 1 uM
[14] = molecular target: B2 bradykinin receptor (Homo sapiens) (UniProt P30411); assay: Inhibition of B2 receptor at 1 uM
Sequence of B2 bradykinin receptor (Homo sapiens) (P30411 whole entry, the tested form may be a part): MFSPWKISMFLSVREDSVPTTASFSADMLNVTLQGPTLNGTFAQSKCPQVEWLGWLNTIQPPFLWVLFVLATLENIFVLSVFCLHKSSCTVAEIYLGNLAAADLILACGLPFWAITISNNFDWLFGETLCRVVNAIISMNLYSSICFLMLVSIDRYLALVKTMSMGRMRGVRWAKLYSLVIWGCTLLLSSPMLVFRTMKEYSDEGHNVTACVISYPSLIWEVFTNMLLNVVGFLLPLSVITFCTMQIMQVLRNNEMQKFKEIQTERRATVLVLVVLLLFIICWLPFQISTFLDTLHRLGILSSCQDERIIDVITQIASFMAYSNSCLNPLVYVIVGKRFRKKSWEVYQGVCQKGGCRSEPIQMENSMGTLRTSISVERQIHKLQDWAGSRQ

[15] = Clearance in rat constant infusion model; type: ADME, organism-based; conditions: in vivo, iv
Method in brief: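 Clearance determined in a rat constant infusion model.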

[16] = molecular target: Acetylcholine receptor; alpha1/beta1/delta/gamma (Homo sapiens, UniProt P02708+P07510+P11230+Q07001); assay: Inhibition of alpha-1-beta-1-gamma-delta nAChR expressed in TE671cells by FLIPR assay; type: functional, cell-based, TE-671
Method in brief: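 Functional FLIPR read-out in TE671 cells expressing native muscle-type α1β1γδ nAChR, cell-based; tested for agonist and antagonist activity; IC50 in µM.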

[17] = molecular target: Vasoactive intestinal polypeptide receptor 2 (Homo sapiens) (UniProt P41587); assay: Inhibition of PACAP receptor at 1 uM
[18] = molecular target: Cathepsin G (Homo sapiens) (UniProt P08311); assay: Inhibition of cathepsin G at 1 uM
Sequence of Cathepsin G (Homo sapiens) (P08311 whole entry): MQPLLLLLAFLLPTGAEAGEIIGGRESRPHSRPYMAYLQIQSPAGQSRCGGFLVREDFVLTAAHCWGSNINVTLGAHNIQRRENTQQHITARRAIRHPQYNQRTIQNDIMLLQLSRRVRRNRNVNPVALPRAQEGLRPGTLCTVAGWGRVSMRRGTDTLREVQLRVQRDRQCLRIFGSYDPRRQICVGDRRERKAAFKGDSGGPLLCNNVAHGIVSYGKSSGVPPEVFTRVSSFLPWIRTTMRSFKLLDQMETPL

[19] = molecular target: Acetylcholinesterase (Homo sapiens) (UniProt P22303); assay: Inhibition of acetylcholinesterase at 1 uM
[20] = molecular target: Serotonin 3 (5-HT3) receptor; assay: Activity at 5HT3 receptor expressed in SHEP1 cells by FLIPR assay; type: functional, cell-based, Homo sapiens
Method in brief: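 Cell-based FLIPR functional assay in SH-EP1 cells expressing 5-HT3.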

[21] = molecular target: GABA-A receptor; anion channel (Homo sapiens) (UniProt P14867+P47870+P18507+P28472+P48169+Q99928+Q9UN88+P34903+O00591+O14764+Q8N1C3+P18505+P78334+P47869+P31644+Q16445); assay: Inhibition of central BZD receptor at 1 uM; type: protein-complex assay
MAO-A = MAO-A (Homo sapiens, UniProt P21397); assay: Inhibition of MAO-A at 1 uM
[22] = molecular target: Somatostatin receptor (Homo sapiens) (UniProt P35346+P30874+P31391+P30872+P32745); assay: Inhibition of sst receptor at 1 uM; type: protein assay
[23] = Oral bioavailability in rat constant infusion model; type: ADME, organism-based; conditions: in vivo
Method in brief: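 Rat clearance and oral bioavailability derived from a constant infusion model.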

[24] = molecular target: Type-2 angiotensin II receptor (Homo sapiens) (UniProt P50052); assay: Inhibition of AT2 receptor at 1 uM
Sequence of Type-2 angiotensin II receptor (Homo sapiens) (P50052 whole entry): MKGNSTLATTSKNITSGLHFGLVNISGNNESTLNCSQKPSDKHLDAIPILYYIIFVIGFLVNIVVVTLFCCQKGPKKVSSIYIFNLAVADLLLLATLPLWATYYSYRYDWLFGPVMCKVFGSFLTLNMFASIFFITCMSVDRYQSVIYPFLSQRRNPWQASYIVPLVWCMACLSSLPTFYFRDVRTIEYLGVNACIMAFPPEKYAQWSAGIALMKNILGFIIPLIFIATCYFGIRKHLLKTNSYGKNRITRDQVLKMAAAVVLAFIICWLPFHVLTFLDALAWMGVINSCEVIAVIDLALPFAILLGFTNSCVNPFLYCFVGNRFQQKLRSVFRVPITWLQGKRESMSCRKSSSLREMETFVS

hERG = hERG (Homo sapiens, UniProt Q12809); assay: Inhibition of hERG expressed in HEK293 cells at 20 uM by patch clamp assay; type: toxicity, cell-based; conditions: HEK293 cells that express hERG
Method in brief: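 hERG current (IKr) in HEK cells recorded by patch clamp; compound applied at 2 and 20 µM; % block of current reported at each concentration.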

Homo sapiens [25] = organism: Homo sapiens; assay: Inhibition of chloride channel at 1 uM
[26] = molecular target: Vasoactive intestinal polypeptide receptor 1 (Homo sapiens) (UniProt P32241); assay: Inhibition of VIP1 receptor at 1 uM
Sequence of Vasoactive intestinal polypeptide receptor 1 (Homo sapiens) (P32241 whole entry): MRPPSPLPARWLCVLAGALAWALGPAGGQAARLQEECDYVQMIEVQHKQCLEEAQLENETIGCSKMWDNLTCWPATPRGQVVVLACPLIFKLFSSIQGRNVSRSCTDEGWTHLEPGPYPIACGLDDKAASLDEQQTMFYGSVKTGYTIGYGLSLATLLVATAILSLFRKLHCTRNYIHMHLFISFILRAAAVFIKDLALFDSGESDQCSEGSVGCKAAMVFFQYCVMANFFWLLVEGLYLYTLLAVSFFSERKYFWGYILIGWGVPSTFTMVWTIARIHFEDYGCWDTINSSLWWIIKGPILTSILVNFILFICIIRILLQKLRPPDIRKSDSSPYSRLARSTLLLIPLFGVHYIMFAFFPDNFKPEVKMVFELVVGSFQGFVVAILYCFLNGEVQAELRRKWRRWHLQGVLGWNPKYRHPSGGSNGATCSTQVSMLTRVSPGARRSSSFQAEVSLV

[27] = molecular target: 5-hydroxytryptamine receptor 6 (Homo sapiens) (UniProt P50406); assay: Inhibition of 5HT6 receptor at 1 uM
[28] = molecular target: 5-hydroxytryptamine receptor 2A (Homo sapiens) (UniProt P28223); assay: Inhibition of 5HT2A receptor at 1 uM
[29] = molecular target: Histamine H2 receptor (Homo sapiens) (UniProt P25021); assay: Inhibition of histamine H2 receptor at 1 uM
[30] = molecular target: Adenosine A2 receptor (Homo sapiens) (UniProt P29275+P29274); assay: Inhibition of adenosine A2 receptor at 1 uM; type: protein assay
[31] = Clearance in rat at 5 mg/kg; type: ADME, organism-based; design: dose 5 mg/kg; conditions: in vivo
[32] = molecular target: Glutamate [NMDA] receptor (Homo sapiens) (UniProt Q05586+Q12879+Q13224+O15399+O60391+Q14957+Q8TCU5); assay: Inhibition of NMDA receptor at 1 uM; type: protein-complex assay
[33] = molecular target: Sodium-dependent dopamine transporter (Homo sapiens) (UniProt Q01959); assay: Inhibition of dopamine uptake at human DA transporter at 1 uM
Sequence of Sodium-dependent dopamine transporter (Homo sapiens) (Q01959 whole entry): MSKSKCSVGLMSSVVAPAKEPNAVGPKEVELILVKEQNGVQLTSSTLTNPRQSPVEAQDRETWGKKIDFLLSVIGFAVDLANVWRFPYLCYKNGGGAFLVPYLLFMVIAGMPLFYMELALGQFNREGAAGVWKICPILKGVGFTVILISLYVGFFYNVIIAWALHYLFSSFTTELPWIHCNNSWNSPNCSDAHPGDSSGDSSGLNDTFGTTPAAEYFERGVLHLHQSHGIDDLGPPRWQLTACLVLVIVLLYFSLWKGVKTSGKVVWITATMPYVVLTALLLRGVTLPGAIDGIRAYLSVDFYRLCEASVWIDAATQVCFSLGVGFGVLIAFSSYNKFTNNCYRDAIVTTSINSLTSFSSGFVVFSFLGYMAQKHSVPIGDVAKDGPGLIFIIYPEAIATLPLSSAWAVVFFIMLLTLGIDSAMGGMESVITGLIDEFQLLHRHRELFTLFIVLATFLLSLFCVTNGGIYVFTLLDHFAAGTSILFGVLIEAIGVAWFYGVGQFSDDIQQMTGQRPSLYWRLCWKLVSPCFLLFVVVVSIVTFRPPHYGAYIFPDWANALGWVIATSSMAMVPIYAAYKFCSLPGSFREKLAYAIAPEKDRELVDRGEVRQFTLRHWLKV

[34] = molecular target: Neuronal acetylcholine receptor subunit alpha-7 (Rattus norvegicus) (UniProt Q05941); assay: Activity at alpha-7 nAChR in Sprague-Dawley rat hippocampal neurons assessed as induction of MLA-inhibited desensitizing inward current at 3 uM relative to (-)-nicotine; type: functional, tissue-based; design: scale not given: the % may be the effect or the level left; conditions: Hippocampus
Method in brief: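 Rat hippocampal neurons were recorded by whole-cell patch clamp with rapid agonist application. Desensitizing inward currents were measured, and α7 mediation was tested with MLA (10 nM), n = 3.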

[35] = molecular target: D(1A) dopamine receptor (Homo sapiens) (UniProt P21728); assay: Inhibition of D1 receptor at 1 uM
[36] = molecular target: Vasopressin V1a receptor (Homo sapiens) (UniProt P37288); assay: Inhibition of V1A receptor at 1 uM
[37] = molecular target: Nociceptin receptor (Homo sapiens) (UniProt P41146); assay: Inhibition of ORL1 receptor at 1 uM
[38] = molecular target: 5-hydroxytryptamine receptor 1A (Homo sapiens) (UniProt P08908); assay: Inhibition of 5HT1A receptor at 1 uM
Sequence of 5-hydroxytryptamine receptor 1A (Homo sapiens) (P08908 whole entry): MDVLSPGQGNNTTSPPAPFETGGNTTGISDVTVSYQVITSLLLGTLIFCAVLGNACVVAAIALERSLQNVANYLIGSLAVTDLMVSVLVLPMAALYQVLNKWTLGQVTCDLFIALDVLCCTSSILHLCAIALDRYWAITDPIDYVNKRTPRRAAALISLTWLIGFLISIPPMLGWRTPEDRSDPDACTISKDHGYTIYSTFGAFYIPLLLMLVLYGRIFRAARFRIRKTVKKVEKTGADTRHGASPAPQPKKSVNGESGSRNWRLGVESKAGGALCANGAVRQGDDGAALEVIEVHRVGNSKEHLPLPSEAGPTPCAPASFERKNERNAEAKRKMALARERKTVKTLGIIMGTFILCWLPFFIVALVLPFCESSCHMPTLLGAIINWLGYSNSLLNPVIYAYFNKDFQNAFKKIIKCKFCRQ

[39] = molecular target: D(1B) dopamine receptor (Homo sapiens) (UniProt P21918); assay: Inhibition of D5 receptor at 1 uM
[40] = Metabolic stability in Sprague-Dawley rat liver microsomes after 1 hr; type: ADME, Microsome; conditions: read-out: Stability
Method in brief: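 Rat liver microsomes incubated with compound, in vitro metabolism; read-out is percent of parent remaining at 1 h.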

Homo sapiens [41] = organism: Homo sapiens; assay: Inhibition of GABA receptor at 1 uM

## O=C(N[C@H]1CN2CCC1CC2)c1cc2ccoc2cn1 [PHA-543613]
[1]
  inhibition: < 10%
[2]
  inhibition: < 10%
[3]
  inhibition: 16%
[4]
  inhibition: 12%
[5]
  Kp at 5 min: 1.5
[6]
  inhibition: < 10%
[7]
  Kp at 1 h: 1.5
[8]
  inhibition: < 10%
[9]
  Vd: 1.8 L/kg
[10]
  inhibition at 1 µM: < 10%
[11]
  inhibition: < 10%
[12]
  inhibition: < 10%
Homo sapiens [13]
  inhibition: < 10%
[14]
  inhibition: < 10%
[15]
  clearance: 50 mL/min/kg
[16]
  IC50: > 100 µM
[17]
  inhibition: < 10%
[18]
  inhibition: 15%
[19]
  inhibition: < 10%
[20]
  Ki: 628 nM
[21]
  inhibition: < 10%
MAO-A
  inhibition at 1 µM: < 10%
[22]
  inhibition: < 10%
[23]
  bioavailability: 63%
[24]
  inhibition: < 10%
hERG
  inhibition at 20 µM: 29%
Homo sapiens [25]
  inhibition: < 10%
[26]
  inhibition: < 10%
[27]
  inhibition: < 10%
[28]
  inhibition: < 10%
[29]
  inhibition: < 10%
[30]
  inhibition: < 10%
[31]
  clearance: 33.3 mL/min/kg
[32]
  inhibition: 11%
[33]
  inhibition: < 10%
[34]
  Activity: 103%
[35]
  inhibition: < 10%
[36]
  inhibition: 14%
[37]
  inhibition: < 10%
[38]
  inhibition: < 10%
[39]
  inhibition: < 10%
[40]
  remaining at 1 h: 55%
Homo sapiens [41]
  inhibition: < 10%
